Experimental data of several laboratories.
Each line is one published result; the experiments were not run side by side.
Target: Glucocorticoid receptor (NR3C1, Homo sapiens, UniProt P04150)
Residues used in one study (P04150 1-777): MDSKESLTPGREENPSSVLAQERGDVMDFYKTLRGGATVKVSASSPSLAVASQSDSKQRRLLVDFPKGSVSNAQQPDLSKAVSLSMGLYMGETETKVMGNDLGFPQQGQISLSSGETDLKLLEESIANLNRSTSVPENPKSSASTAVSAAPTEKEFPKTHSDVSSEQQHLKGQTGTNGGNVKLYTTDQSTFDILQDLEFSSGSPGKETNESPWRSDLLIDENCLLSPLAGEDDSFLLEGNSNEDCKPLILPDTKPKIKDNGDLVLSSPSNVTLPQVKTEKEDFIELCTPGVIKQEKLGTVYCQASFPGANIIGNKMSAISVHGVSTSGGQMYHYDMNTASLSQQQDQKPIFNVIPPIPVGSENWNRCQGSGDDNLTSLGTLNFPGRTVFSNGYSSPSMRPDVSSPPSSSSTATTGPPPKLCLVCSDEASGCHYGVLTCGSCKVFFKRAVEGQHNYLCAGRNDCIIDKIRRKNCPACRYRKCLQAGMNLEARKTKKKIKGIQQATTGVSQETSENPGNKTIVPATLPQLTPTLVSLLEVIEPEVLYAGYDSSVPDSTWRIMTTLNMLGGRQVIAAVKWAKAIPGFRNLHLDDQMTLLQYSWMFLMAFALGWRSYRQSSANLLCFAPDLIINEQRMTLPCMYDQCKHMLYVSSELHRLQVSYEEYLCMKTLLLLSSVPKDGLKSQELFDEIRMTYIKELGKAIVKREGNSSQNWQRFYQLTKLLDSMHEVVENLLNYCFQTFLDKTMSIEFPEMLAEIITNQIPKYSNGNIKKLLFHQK

| SMILES | test | setting | quantity | value |
| --- | --- | --- | --- | --- |
| O=C(Nc1cccnn1)N1CCN([C@@H]2CCOc3cc(C(F)(F)F)ccc32)CC1 | cell-free assay | 20 µM | inhibition | 4% |
| Nc1ncc(-c2nc(N3CCOCC3)nc(N3CCOCC3)n2)c(C(F)F)n1 | cell-free assay, radioligand | 10 µM | remaining signal | 105% |
| COCc1c(-c2cc3cc(C)cc(OC)c3s2)c2c(N)ncnn2c1CN1CCNC(=O)C1 | ligand displacement, radioligand | 10 µM | inhibition | -1% |
| C[C@H](C(=O)N[C@H]1COc2ccccc2[C@@H]1S(C)(=O)=O)c1ccc(F)cc1 | cell-free assay | 10 µM | inhibition | 14% |
| CN(CCN1CCC(OC(=O)Nc2ccccc2-c2ccccc2)CC1)C(=O)c1ccc(CN2CCC(C(N)=O)CC2)cc1 | ligand displacement, radioligand | 1 µM | inhibition | -8% |
| Clc1ccc2c(C3CCN(CCc4c[nH]c5ccccc45)CC3)c[nH]c2c1 | ligand displacement, radioligand | 10 µM | inhibition | 7% |
| c1ccc(C(NCCNC(c2ccccc2)c2ccccc2)c2ccccc2)cc1 | cell-free assay | 10 µM | inhibition | 6% |
| CC(C)N1CCC[C@H]1CNC(=O)c1cn(C2CCCC2)c(=O)c2c1c1ccccc1n2C | ligand displacement, radioligand | 10 µM | inhibition | 1% |
